pIC50: −log10 of the molar value.
Assays:
[1] = molecular target: RAC-beta serine/threonine-protein kinase (Homo sapiens, UniProt P31751); test: Inhibition of PKBbeta recombinant by radiometric filter binding assay
[2] = Inhibition of recombinant catalytic subunit PKA by radiometric filter binding assay
[3] = Growth inhibition of human PC3M cells by SRB assay; type: functional, cell-based; details: PC-3M
[4] = Growth inhibition of human U87MG cells by SRB assay; type: functional, cell-based, U-87MG ATCC; details: U-87 MG
Mus musculus [5] = test: Half life in BALB/c mouse at 25 mg/kg, iv; type: ADME, organism-based; parameters: dose 25 mg/kg, route intravenous; details: in vivo
How it was run: (§1)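 Female BALB/c mice dosed at 25 mg kg^-1 intravenously or orally, compound in 10% DMSO 0.1% Tween-20 in saline. Plasma concentrations measured over time to derive T1/2, Tmax, Cmax, AUC, Vss and plasma clearance.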

[6] = molecular target: T1, Ribosomal protein S6 kinase beta-1 (Homo sapiens, UniProt P23443); test: Inhibition of p70S6K by radiometric filter binding assay
How it was run: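 IC50 for p70S6K kinase activity measured in a radiometric filter binding assay.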
Target sequence in this assay (P23443 whole entry): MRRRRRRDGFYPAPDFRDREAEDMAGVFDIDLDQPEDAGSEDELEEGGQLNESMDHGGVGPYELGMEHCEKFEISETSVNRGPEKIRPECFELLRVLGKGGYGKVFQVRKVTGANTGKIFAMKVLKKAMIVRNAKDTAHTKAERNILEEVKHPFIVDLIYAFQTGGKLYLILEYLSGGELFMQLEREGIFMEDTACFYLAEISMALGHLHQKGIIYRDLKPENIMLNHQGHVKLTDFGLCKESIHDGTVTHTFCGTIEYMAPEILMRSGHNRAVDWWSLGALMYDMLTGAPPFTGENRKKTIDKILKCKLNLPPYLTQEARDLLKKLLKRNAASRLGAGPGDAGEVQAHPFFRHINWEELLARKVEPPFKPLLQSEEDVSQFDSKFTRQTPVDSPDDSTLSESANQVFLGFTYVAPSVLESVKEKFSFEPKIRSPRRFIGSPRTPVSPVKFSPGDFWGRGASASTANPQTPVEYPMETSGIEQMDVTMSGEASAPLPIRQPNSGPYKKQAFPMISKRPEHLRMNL

[7] = Tmax in BALB/c mouse at 25 mg/kg, iv; type: ADME, organism-based; parameters: dose 25 mg/kg, route intravenous; details: in vivo; how it was run: as §1
[8] = AUC in BALB/c mouse at 25 mg/kg, iv; type: ADME, organism-based; parameters: dose 25 mg/kg, route intravenous; details: plasma; how it was run: as §1
[9] = Metabolic stability in human liver microsomes at 10 uM after 30 mins; type: ADME, Microsome; details: read-out: Stability
How it was run: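 Human liver microsomes with cofactors for phase I metabolism, compound at 10 µM for 30 min. Percent parent remaining measured by LC-MS/MS.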

Plasma = test: Drug level in BALB/c mouse plasma at 25 mg/kg, po; type: ADME, organism-based; parameters: dose 25 mg/kg, route oral; details: in vivo; how it was run: as §1
[10] = Metabolic stability in BALB/c mouse liver microsomes at 10 uM after 30 mins; type: ADME, Microsome; details: read-out: Stability
How it was run: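 Incubated at 10 µM for 30 min in mouse liver microsomes competent for phase I and phase II metabolism. Parent remaining quantified by LC-MS/MS, with metabolite identification.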

[11] = Half life in BALB/c mouse at 25 mg/kg, po; type: ADME, organism-based; parameters: dose 25 mg/kg, route oral; details: in vivo; how it was run: as §1
Mus musculus [12] = test: Clearance in BALB/c mouse plasma at 25 mg/kg, iv; type: ADME, organism-based; parameters: dose 25 mg/kg, route intravenous; details: in vivo; how it was run: as §1
[13] = Cmax in BALB/c mouse at 25 mg/kg, iv; type: ADME, organism-based; parameters: dose 25 mg/kg, route intravenous; details: in vivo; how it was run: as §1
[14] = Cmax in BALB/c mouse at 25 mg/kg, po; type: ADME, organism-based; parameters: dose 25 mg/kg, route oral; details: in vivo; how it was run: as §1
[15] = AUC in BALB/c mouse at 25 mg/kg, po; type: ADME, organism-based; parameters: dose 25 mg/kg, route oral; details: plasma; how it was run: as §1
[16] = Tmax in BALB/c mouse at 25 mg/kg, po; type: ADME, organism-based; parameters: dose 25 mg/kg, route oral; details: in vivo; how it was run: as §1
[17] = Oral bioavailability in BALB/c mouse at 25 mg/kg; type: ADME, organism-based; details: in vivo
Mus musculus [18] = test: Volume of distribution at steady state in BALB/c mouse at 25 mg/kg, iv; type: ADME, organism-based; parameters: dose 25 mg/kg, route intravenous; details: in vivo; how it was run: as §1
[19] = Selectivity for PKBbeta over PKA
[20] = molecular target: Proto-oncogene tyrosine-protein kinase Src (Homo sapiens) (UniProt P12931); test: Inhibition of SRC at 1 uM
How it was run: (§2)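 Screen against a panel of 21 kinases, percent inhibition at 1 µM compound.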

[21] = molecular target: T2, Serine/threonine-protein kinase Chk1 (Homo sapiens) (UniProt O14757); test: Inhibition of CHK1 at 1 uM; how it was run: as §2
T2 sequence (whole entry): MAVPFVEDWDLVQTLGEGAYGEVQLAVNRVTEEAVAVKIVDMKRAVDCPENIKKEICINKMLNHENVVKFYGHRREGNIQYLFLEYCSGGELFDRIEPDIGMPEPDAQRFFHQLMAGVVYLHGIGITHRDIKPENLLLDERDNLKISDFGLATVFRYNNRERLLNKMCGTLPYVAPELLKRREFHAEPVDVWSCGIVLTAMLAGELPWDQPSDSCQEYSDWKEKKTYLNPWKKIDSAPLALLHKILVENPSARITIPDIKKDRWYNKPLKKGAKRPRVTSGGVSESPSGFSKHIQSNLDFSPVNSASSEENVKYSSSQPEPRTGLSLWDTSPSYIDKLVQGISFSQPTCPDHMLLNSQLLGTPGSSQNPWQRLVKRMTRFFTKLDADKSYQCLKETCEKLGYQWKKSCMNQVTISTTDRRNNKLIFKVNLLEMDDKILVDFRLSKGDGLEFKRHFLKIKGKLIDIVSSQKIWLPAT

[22] = molecular target: Serine/threonine-protein kinase Chk2 (Homo sapiens) (UniProt O96017); test: Inhibition of CHK2 at 1 uM; how it was run: as §2
[23] = molecular target: Receptor-type tyrosine-protein kinase FLT3 (Homo sapiens) (UniProt P36888); test: Inhibition of FLT3 at 1 uM; how it was run: as §2
[24] = molecular target: Ribosomal protein S6 kinase alpha-2 (Homo sapiens) (UniProt Q15349); test: Inhibition of RSK2 at 1 uM; how it was run: as §2
[25] = molecular target: T1, Ribosomal protein S6 kinase beta-1; test: Inhibition of p70S6K at 1 uM; how it was run: as §2
Target sequence in this assay (P23443 whole entry, looked up): as the sequence (P23443 whole entry) above

[26] = molecular target: Rho-associated protein kinase 2 (Homo sapiens) (UniProt O75116); test: Inhibition of ROCK2 at 1 uM; how it was run: as §2
[27] = Inhibition of PKC at 1 uM; how it was run: as §2

Sequence of RAC-beta serine/threonine-protein kinase (P31751 whole entry): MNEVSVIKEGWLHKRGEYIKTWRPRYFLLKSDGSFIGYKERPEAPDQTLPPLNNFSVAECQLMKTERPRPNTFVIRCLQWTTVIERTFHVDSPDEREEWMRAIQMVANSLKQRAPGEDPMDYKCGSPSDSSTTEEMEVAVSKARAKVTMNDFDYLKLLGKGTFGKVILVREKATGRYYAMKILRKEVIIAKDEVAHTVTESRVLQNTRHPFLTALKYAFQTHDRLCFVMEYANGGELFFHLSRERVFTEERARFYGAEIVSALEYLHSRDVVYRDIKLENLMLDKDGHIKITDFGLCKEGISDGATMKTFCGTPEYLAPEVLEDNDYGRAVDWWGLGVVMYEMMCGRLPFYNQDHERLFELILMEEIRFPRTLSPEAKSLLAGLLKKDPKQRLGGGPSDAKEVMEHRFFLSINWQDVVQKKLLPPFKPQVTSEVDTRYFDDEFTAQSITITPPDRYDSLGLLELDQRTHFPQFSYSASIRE
Sequence of Rho-associated protein kinase 2 (Homo sapiens) (O75116 whole entry, looked up): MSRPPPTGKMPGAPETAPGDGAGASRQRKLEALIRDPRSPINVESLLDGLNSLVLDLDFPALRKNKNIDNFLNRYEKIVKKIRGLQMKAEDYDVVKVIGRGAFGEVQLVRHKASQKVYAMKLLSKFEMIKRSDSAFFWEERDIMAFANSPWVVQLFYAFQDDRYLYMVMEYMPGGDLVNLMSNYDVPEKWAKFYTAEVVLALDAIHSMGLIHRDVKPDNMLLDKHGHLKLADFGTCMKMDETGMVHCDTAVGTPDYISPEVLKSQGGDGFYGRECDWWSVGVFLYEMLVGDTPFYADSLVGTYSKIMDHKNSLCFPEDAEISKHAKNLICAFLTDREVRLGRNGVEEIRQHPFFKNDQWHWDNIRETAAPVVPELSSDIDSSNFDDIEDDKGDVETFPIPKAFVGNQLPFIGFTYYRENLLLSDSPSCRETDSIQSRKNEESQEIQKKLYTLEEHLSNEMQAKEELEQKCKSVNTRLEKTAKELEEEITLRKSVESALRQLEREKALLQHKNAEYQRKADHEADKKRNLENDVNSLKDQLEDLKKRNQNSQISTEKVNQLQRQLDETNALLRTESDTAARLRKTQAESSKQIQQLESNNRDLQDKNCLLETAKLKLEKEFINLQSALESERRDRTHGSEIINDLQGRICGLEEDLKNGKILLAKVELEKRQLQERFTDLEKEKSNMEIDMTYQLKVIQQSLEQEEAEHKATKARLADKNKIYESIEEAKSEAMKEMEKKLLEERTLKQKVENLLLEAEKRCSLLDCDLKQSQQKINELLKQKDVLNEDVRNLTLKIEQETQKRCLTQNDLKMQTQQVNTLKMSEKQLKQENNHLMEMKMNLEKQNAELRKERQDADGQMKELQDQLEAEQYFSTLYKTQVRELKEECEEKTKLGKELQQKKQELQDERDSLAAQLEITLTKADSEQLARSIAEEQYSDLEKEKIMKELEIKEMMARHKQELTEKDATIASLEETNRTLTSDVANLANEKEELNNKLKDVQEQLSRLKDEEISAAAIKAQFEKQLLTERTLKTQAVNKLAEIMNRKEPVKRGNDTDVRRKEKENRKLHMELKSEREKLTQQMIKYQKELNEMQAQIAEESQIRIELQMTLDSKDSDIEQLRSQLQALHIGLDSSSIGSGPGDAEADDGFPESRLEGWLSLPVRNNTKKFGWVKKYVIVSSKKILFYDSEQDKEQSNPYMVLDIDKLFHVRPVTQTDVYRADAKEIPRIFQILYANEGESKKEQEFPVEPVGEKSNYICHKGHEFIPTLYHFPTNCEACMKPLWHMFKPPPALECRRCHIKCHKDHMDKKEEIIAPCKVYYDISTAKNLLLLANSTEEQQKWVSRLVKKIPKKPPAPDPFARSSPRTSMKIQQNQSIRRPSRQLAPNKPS
Sequence of Receptor-type tyrosine-protein kinase FLT3 (Homo sapiens) (P36888 whole entry): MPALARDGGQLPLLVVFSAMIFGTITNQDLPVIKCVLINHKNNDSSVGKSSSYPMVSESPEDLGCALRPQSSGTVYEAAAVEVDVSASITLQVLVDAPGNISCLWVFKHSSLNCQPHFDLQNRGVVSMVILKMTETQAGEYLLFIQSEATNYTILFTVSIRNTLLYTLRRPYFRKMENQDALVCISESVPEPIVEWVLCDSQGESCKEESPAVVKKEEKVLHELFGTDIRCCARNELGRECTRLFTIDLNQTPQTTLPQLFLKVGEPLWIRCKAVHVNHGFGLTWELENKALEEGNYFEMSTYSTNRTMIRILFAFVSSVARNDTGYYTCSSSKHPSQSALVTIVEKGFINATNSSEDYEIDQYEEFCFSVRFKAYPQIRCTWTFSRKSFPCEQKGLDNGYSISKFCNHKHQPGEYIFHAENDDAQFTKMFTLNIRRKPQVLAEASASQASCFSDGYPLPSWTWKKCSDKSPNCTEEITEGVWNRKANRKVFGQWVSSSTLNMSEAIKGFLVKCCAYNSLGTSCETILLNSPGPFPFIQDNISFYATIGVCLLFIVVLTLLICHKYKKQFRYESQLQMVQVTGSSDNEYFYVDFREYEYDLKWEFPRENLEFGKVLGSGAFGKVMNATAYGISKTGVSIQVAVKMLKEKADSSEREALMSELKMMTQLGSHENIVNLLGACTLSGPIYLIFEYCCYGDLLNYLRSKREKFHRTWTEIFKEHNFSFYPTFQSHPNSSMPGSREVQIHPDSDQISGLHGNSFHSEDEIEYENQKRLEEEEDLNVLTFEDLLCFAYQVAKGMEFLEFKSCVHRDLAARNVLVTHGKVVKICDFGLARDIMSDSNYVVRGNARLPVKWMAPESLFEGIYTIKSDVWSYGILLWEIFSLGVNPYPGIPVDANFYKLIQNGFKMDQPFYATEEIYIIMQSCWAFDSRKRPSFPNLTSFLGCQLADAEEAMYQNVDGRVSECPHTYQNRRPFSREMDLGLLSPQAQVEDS
Sequence of Ribosomal protein S6 kinase alpha-2 (Homo sapiens) (Q15349 whole entry): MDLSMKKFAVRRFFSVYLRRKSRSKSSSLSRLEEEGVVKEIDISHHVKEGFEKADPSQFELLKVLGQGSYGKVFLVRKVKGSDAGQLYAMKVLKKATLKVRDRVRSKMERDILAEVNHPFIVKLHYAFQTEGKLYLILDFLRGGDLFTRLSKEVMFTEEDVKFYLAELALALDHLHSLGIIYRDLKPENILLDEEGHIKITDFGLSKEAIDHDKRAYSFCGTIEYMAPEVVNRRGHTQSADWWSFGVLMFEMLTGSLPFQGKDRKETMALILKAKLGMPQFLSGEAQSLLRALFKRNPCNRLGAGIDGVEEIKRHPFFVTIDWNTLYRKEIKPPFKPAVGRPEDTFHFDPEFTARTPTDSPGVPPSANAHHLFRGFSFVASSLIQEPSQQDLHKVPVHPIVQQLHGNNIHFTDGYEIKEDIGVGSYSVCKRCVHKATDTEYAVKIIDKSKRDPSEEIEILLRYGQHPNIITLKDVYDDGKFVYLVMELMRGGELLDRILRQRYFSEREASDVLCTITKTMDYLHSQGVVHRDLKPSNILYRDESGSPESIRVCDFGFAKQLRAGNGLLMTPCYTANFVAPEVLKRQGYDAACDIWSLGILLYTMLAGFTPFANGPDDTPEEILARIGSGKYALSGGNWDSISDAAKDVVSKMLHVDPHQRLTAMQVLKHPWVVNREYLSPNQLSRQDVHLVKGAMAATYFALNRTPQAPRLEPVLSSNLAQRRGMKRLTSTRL
Sequence of Serine/threonine-protein kinase Chk2 (Homo sapiens) (O96017 whole entry): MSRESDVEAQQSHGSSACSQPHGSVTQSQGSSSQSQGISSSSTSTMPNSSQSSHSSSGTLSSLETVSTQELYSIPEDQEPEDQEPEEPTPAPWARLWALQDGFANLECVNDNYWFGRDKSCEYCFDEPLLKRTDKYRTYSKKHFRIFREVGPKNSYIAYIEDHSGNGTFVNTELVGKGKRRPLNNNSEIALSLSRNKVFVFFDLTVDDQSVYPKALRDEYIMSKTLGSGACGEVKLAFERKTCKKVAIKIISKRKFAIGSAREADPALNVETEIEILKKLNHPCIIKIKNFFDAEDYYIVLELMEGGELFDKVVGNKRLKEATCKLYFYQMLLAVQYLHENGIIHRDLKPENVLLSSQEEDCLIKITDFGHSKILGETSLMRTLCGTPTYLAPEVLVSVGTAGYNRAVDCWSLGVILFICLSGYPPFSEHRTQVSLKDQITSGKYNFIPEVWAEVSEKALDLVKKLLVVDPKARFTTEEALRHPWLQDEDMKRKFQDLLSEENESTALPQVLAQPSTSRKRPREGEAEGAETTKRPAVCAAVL

pIC50 [1] | pIC50 [2] | Structure (SMILES) | pIC50 [3] | other results
6.74 | 5.81 | NC1CCN(c2ncnc3[nH]ccc23)CC1 | 4.32 | –
6.06 | 5.71 | NC1CCN(c2ccnc3[nH]ccc23)CC1 | 4.51 | –
7.92 | 8.52 | NC(c1ccc(Cl)cc1)C1CCN(c2ccnc3[nH]ccc23)CC1 (stereo not given) | 5.28 | pIC50 [4]: 5.46
3.96 | – | Cc1nc2ncnc(N3CCC(N)CC3)c2[nH]1 | – | –
– | – | NC1(Cc2ccc(Cl)cc2)CCN(c2ncnc3[nH]ccc23)CC1 | 4.92 | t1/2 (Mus musculus [5]): 57 min; pIC50 [6]: 6.92; pIC50 [4]: 5.30; Tmax [7]: 4.98 min; AUC [8]: 4.62 µM·h; remaining at 0.5 h, 10 µM [9]: 79%; concentration (Plasma): 432 nM; remaining at 0.5 h, 10 µM [10]: 87%; half-life [11]: 34.2 min; clearance (Mus musculus [12]): 0.325 L/h; Cmax [13]: 6.36 µM; Cmax [14]: 432 nM; AUC [15]: 0.392 µM·h; Tmax [16]: 30 min; bioavailability [17]: 8.5%; Vdss (Mus musculus [18]): 0.25 L
6.11 | 6.34 | NCC1CCN(c2ncnc3[nH]ccc23)CC1 | 4.49 | –
7.80 | 8.52 | NCC1(c2ccc(Cl)cc2)CCN(c2ncnc3[nH]cnc23)CC1 | 5.24 | –
7.60 | 7.27 | NC(c1ccc(Cl)cc1)C1CCN(c2ncnc3[nH]ccc23)CC1 (stereo not given) | 5.13 | pIC50 [4]: 5.22
– | 5.28 | O=S(=O)(NCCNC/C=C/c1ccc(Br)cc1)c1cccc2cnccc12 | 4.74 | –
7.60 | 8.52 | NCC1(c2ccc(Cl)cc2)CCN(c2ccnc3[nH]ccc23)CC1 | 4.80 | –
8.52 | 8.15 | NCC1(Cc2ccc(Cl)cc2)CCN(c2ncnc3[nH]cnc23)CC1 | 4.70 | –
8.15 | 7.82 | NC1(c2ccc(Cl)cc2)CCN(c2ncnc3[nH]ccc23)CC1 | 5.10 | pIC50 [4]: 5.33
7.60 | 6.54 | NC1(Cc2ccc(Cl)cc2)CCN(c2ncnc3[nH]cnc23)CC1 | < 4.30 | Selectivity ratio [19]: 11
6.54 | 6.05 | NCC1CCN(c2ncnc3[nH]cnc23)CC1 | < 4.30 | –
6.04 | 5.62 | NCC1CCN(c2ncnc3[nH]ncc23)CC1 | < 4.30 | –
4.23 | – | c1nc(N2CCCCC2)c2nc[nH]c2n1 | – | –
6.61 | 6.14 | NC(c1ccccc1)C1CCN(c2ncnc3[nH]ccc23)CC1 (stereo not given) | 4.42 | –
4.39 | – | NC(=O)C1CCN(c2ncnc3[nH]cnc23)CC1 | – | –
6.08 | 5.14 | NC1CCN(c2ncnc3[nH]ncc23)CC1 | 4.42 | –
8.10 | 8.30 | NCC1(c2ccc(Cl)cc2)CCN(c2ncnc3[nH]ccc23)CC1 | 6.00 | inhibition [20]: > 60%; inhibition [21]: > 60%; pIC50 [4]: 6.28; inhibition [22]: > 60%; inhibition [23]: > 60%; inhibition [24]: > 60%; inhibition [25]: > 60%; inhibition [26]: > 60%; inhibition [27]: > 60%
8.30 | 8.05 | NCC1(Cc2ccc(Cl)cc2)CCN(c2ncnc3[nH]ccc23)CC1 | 4.82 | pIC50 [4]: 5.37
7.15 | 7.57 | NC(c1ccc(Cl)cc1)C1CCN(c2ncnc3[nH]cnc23)CC1 (stereo not given) | 4.64 | –
8.15 | 7.64 | NC1(c2ccc(Cl)cc2)CCN(c2ncnc3[nH]cnc23)CC1 | < 4.30 | –

Source: ChEMBL document CHEMBL1144694, “Identification of 4-(4-aminopiperidin-1-yl)-7H-pyrrolo[2,3-d]pyrimidines as selective inhibitors of protein kinase B through fragment elaboration” (J Med Chem, 2008)
